Screens (PubChem BioAssay)
Diaphorase inh = counter-screen for diaphorase-based assays: diaphorase inhibitors and chemical oxidizers. diaphorase resazurin-to-resorufin fluorescence, NADH, 16 min; bacterial (C. kluyveri) enzyme, not human. inhibition, % at 20 µM. hit rate 0.69% among 190,000. AID 1217;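 active means primary screen inhibition at 20 µM above a set limit, cut at about 50% in these data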;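 further: plate controls were DMSO with full reaction for no effect and wells lacking NADH for full effect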
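controls = No-NADH positive control and DMSO neutral control | system = Clostridium kluyveri diaphorase enzyme | timing = reaction incubation of 16 min at room temperature | signal = resorufin fluorescence 544/590 nm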
Cl transport mod = modulates chloride dependent transport by human KCC2. Q9H2X9. KCC2 cells, thallium flux FluoZin-2 fluorescence. B-score of Tl+ flux slope (higher = more flux/activation; lower = inhibition) at 10 µM. hit rate 2.2% among 190,000;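 active means thallium flux slope and its plate-corrected score both differing from the plate sample mean at a set confidence after two filtering rounds, in either direction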;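 further: slope of fluorescence scaled to starting intensity during 10 to 20 s after thallium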
ROMK mod = modulators of human ROMK potassium channel. P48048. Tet-inducible ROMK, thallium flux fluorescence; actives lie on both sides. B-score at 10 µM. hit rate 2% among 130,000;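 active means signal ratio slope over the read window, or its plate-corrected B-score, at least 3 SD from the plate mean, either direction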;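 further: B-score of the F/F0 ratio slope over 7 to 12 s after thallium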
Target sequence (P48048 whole entry, looked up): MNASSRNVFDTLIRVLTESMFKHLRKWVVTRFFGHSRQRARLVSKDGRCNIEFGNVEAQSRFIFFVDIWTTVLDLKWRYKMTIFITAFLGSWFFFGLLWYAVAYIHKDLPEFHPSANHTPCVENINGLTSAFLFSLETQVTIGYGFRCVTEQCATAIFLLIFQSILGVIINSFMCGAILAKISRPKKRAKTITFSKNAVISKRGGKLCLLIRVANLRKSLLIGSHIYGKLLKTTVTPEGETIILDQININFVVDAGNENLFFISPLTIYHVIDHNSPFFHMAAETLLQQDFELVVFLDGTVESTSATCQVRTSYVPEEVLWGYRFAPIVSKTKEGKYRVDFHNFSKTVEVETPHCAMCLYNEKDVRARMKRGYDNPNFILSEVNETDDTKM
WT yeast gro inh = growth inhibition of WT yeast, mitochondrial fusion screen; mitochondrial fusion phenotypic screen, WT strain; hit rate 2.1% among 190,000; inhibition, % at 10 µM; AID 1362; in the data active means inhibition above about 58%; tested in S. cerevisiae
Diaphorase act = counter-screen for diaphorase-based assays: diaphorase activators and chemical reducers; Diaphorase/resazurin coupled assay, resorufin fluorescence, 16 min; hits give high values; 1 = vehicle wells, 0 = NADH-free wells; activation factor at 20 µM; hit rate 0.005% among 190,000; AID 1229;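 active means diaphorase activity raised at least twofold by the compound at 20 µM; inactive means activation factor below 2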
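Assay system: Purified diaphorase enzyme from Clostridium kluyveri | Amount: Enzyme 0.07 U/mL final | Dosing: Compound 20 µM once, DMSO 1% | Timing: 16 min reaction at room temperature | Detection: Fluorescence, excitation 544 nm and emission 590 nm | Evaluation: Higher resorufin formation from activation or reduction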
Lmaj promast = Leishmania major promastigote growth inhibition | Leishmania major promastigotes, resazurin fluorescence viability | inhibition, % at 10 µM | hit rate 9% among 200,000; in the data active means inhibition above about 50%;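 further: promastigotes grown with compound for 44 hours at 28 °C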
Active calls of the source: *; x = no result shown. Shown are actives, neighbours in structure and some others; about 12% of the full set was active somewhere.

SMILES	Diaphorase inh	Cl transport mod	ROMK mod	WT yeast gro inh	Diaphorase act	Lmaj promast
CSc1ccccc1C(=O)N1CCc2ccccc2C1	-6	-0.26	0.88	-8	1.1	6
CN1CCN(CCCC(=O)c2ccc(C3CCCC3)cc2)CC1	-5	0.025	-1.7	15	1.1	97*
O=C(CCl)Nc1cc(S(=O)(=O)N2CCCCCC2)ccc1Cl	8	-0.55	-1.5	-7	0.9	99*
Cc1noc(C)c1C(c1ccccc1)c1ccccc1	17	0.51	-1.1	45	0.8	2
COc1cc(OC)nc(NC(=S)NC(=O)c2ccccc2)n1	10	2	0.073	3	0.9	-6
Clc1ccc(C(c2nnnn2C2CCCC2)N2CCN(Cc3ccncc3)CC2)cc1 (stereo not given)	13	x	-1.7	8	0.9	88*
CCOC(=O)C1=C(C)N(c2ccc(Cl)cc2)C(=O)NC1c1cccc([N+](=O)[O-])c1 (stereo not given)	24	-0.55	-0.33	36	0.8	15
Cc1cc(C)[n+](C)n1CC(O)Cn1c2ccccc2c2ccccc21 (stereo not given)	16	0.12	-0.051	-4	0.8	-3
O=C(Nc1ccc(Cl)cn1)c1cc2ccccc2o1	6	-1.5	x	9	0.9	2
O=C(N/N=C/c1cccc(Oc2ccccc2)c1)c1ccccc1Br	27	-0.072	0.37	27	0.7	95*
O=c1c(-c2ccc(Cl)cc2)coc2c(CN3CCOCC3)c(O)ccc12	20	x	-0.46	3	0.8	59*
COc1ccc(NC(=O)CN(C)C(=O)c2ccc(C)s2)cc1	5	-0.43	x	-23	1	-7
Oc1ccccc1/C=N/Nc1cccc2cccnc12	4	-0.014	x	-3	1	-5
CN1C(c2ccc(F)cc2)=CS/C1=C(/C#N)c1nnc(N2CCOCC2)n1-c1ccccc1	16	-2.1	x	2	0.8	56*
CCOC(=O)C1(Cc2ccccc2)CCN(Cc2cnn(CC)c2)CC1	2	0.68	-0.17	12	1	6
CCOC(=O)C1C(=O)C=C(/C=C/c2ccc(N(C)C)cc2)CC1c1ccccc1 (stereo not given)	29	-1.4	x	-32	0.7	7
Cc1oc(-c2ccc(F)cc2)cc1-c1nn2c(-c3ccoc3C)nnc2s1	58*	x	x	x	0.4	x
CCN(CC)c1ccc2cc(C(=O)Nc3cccnc3N3CCOCC3)c(=O)oc2c1	22	x	x	x	0.8	x
O=C(/C=C/c1ccccc1Cl)N(Cc1ccc(Cl)cc1)C1CCS(=O)(=O)C1 (stereo not given)	16	-1.2	-0.64	53	0.8	79*
CCc1ccc(NC(=O)COC(=O)c2ccc(Cl)c(S(=O)(=O)N3CCCCCC3)c2)cc1	17	-0.12	-0.29	3	0.8	63*
COc1cc(NC(=O)c2ccc(F)cc2)c(OC)cc1Cl	1	0.55	0.99	5	1	-2
Cc1cc(C)c(C)c(OCCCOc2cccc3cccnc23)c1	6	0.86	-0.035	89*	0.9	25
CC(C)C(=O)Nc1nnc(SCC(=O)NCc2cccs2)s1	-4	-0.029	x	77*	1	-7
Cc1cccc(NC(=S)NC2CCN(Cc3ccccc3)CC2)c1C	10	-2	x	7	0.9	89*
CCN(c1ccccc1)S(=O)(=O)c1ccc(OC)c(NC(=O)Cn2cnc3c2c(=O)n(C)c(=O)n3C)c1	7	0.17	0.22	3	0.9	61*
O=C(NCCC1=CCCCC1)c1ccc(F)cc1	-6	0.44	-0.96	0	1.1	3
COc1ccc(C(c2nnnn2Cc2ccccc2)N2CCN(c3ccccc3)CC2)cc1 (stereo not given)	16	-1.4	x	12	0.8	2
COc1ccc(C(C(=O)NC(C)(C)C)N(Cc2ccco2)C(=O)CCC(=O)Nc2cc(C)on2)cc1 (stereo not given)	4	-0.14	x	5	1	87*
O=C(NNC(=S)Nc1ccccc1)c1cccc(Br)c1	25	3.3*	-1.5	-8	0.7	5
